Experimental data reported in ChEMBL document CHEMBL1126613, “Centrally acting serotonergic agents. Synthesis and structure-activity relationships of C-1- or C-3-substituted derivatives of 8-hydroxy-2-(di-n-propylamino)tetralin” (J Med Chem, 1993).
Values joined by “and” are separate entries in the source; they are usually repeats but may differ in a detail not shown here. Equal entries are not always repeated.

Tests used:
Mus musculus [1] = test: Behavioral time in mouse face to face assay at 32 umol/kg administered; format: functional
How it was run: (§1)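 Male CF-1 mice (Charles River, 19-29 g), 8 pairs per dose, dosed sc, ip or orally in 0.25% methylcellulose or 0.1% citric acid; 30 min absorption housed with familiar partner. Pairs from different home cages placed in small litter-floored cage; face-to-face interaction duration scored visually for 3 min. Wilcoxon rank sum (two-tailed) vs daily control, p < 0.05.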

Mus musculus [2] = test: Behavioral time in mouse isolation-induced aggression assay 0 umol/kg administered peritoneally; format: functional; settings: in the assay text read “administered orally” for “administered peritoneally”
How it was run: (§2)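 Male CF-1 mice. Residents were isolated singly for at least 1 month; group-housed intruders were kept 4-6/cage. Mice weighed 28-30 g at first test. Residents got drug ip or orally in 0.25% methylcellulose or 0.1% citric acid 30 min before an untreated intruder was introduced. Latency to fighting was recorded, capped at 600 s. Dosing was blind, 6/group (vehicle n = 12), Wilcoxon rank sum.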

Mus musculus [3] = test: Behavioral time in mouse face to face assay at 3.2 umol/kg administered; format: functional; how it was run: as §1
Mus musculus [4] = test: Behavioral time in mouse isolation-induced aggression assay 32 umol/kg administered peritoneally; format: functional; settings: in the assay text read “administered orally” for “administered peritoneally”; how it was run: as §2
Mus musculus [5] = test: Behavioral time in mouse face to face assay at 0.3 umol/kg administered; format: functional; how it was run: as §1
Mus musculus [6] = test: Behavioral time in mouse face to face assay at 0 umol/kg administered; format: functional; how it was run: as §1
Mus musculus [7] = test: (§3) Behavioral time in mouse isolation-induced aggression assay at 0 umol/kg administered intraperitoneally; format: functional
How it was run: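 Isolated male CF-1 resident mice, housed singly ≥1 month and weighing 28-30 g at testing, were dosed ip or orally in 0.25% methylcellulose or 0.1% citric acid. Dosing was blind, 6 per group (n=12 vehicle). After 30 min an untreated group-housed intruder was introduced. Latency to fighting was recorded, capped at 600 s. Residents rested ≥3 days before reuse. Wilcoxon rank sum.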

Mus musculus [8] = test: Behavioral time in mouse face to face assay at 0 umol/kg administered perorally; format: functional; how it was run: as §1
Mus musculus [9] = test: Behavioral time in mouse face to face assay at 0.3 umol/kg administered perorally (*P<0.05); format: functional; how it was run: as §1
Mus musculus [10] = test: Behavioral time in mouse face to face assay at 0.03 umol/kg administered perorally; format: functional; how it was run: as §1
Mus musculus [11] = test: Tested in vivo for the maximum temperature decrease in mouse hypothermia assay.; format: functional
How it was run: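 CF-1 mice (18-22 g, 4 per dose), dosed sc or orally. Rectal temperature measured before dosing and 20 min after. The mean maximum temperature drop (°F) at 20 min after any dose is recorded as an efficacy index.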

Mus musculus [12] = test: Behavioral time in mouse isolation-induced aggression assay at 10 umol/kg administered perorally (*P<0.05); format: functional; how it was run: as §2
Mus musculus [13] = test: Behavioral time in mouse face to face assay at 33 umol/kg administered perorally (*P<0.05); format: functional; how it was run: as §1
Mus musculus [14] = test: Behavioral time in mouse isolation-induced aggression assay at 0 umol/kg administered perorally (*P<0.05); format: functional; how it was run: as §2
Mus musculus [15] = test: In vivo effective dose administered subcutaneously in mouse hypothermia assay.; format: functional; settings: sc
How it was run: (§4)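 Charles River CF-1 mice (18-22 g, 4 per dose), housed individually 20 min before testing. Rectal temperature taken before dosing and 20 min after (sc 0.1 mL; oral 0.2 mL by gavage needle). A drop of ≥2 °F counted as positive. Doses started at 30 mg/kg and fell by half-log until 0/4 responded.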

Mus musculus [16] = test: Behavioral time in mouse face to face assay at 3.3 umol/kg administered perorally (*P<0.05); format: functional; how it was run: as §1
Mus musculus [17] = test: Behavioral time in mouse isolation-induced aggression assay at 33 umol/kg administered perorally (*P<0.05); format: functional; how it was run: as §2
Mus musculus [18] = test: Behavioral time in mouse isolation-induced aggression assay at 10 umol/kg administered intraperitoneally (*P<0.05); format: functional; how it was run: as §2
Mus musculus [19] = test: Tested in vivo for the effective dose administered orally in mouse hypothermia assay; format: functional; settings: po; how it was run: as §4
Felis catus [20] = test: Maximum decrease on arterial blood pressure at 1 mg/kg; format: functional
How it was run: (§5)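 Adult cats (2.5-4.0 kg) anesthetized with ketamine 11 mg/kg im, then chloralose 80 mg/kg iv. Femoral artery cannulated for blood pressure, femoral vein for drug. Ventilated, paralyzed with gallamine 4 mg/kg iv, rectal temperature held at 37-38 °C. Cumulative iv doses given at 20-min intervals. Maximum decrease reported following a 1 mg/kg iv dose.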

Mus musculus [21] = test: Behavioral time in mouse face to face assay at 0 umol/kg administered subcutaneously; format: functional; how it was run: as §1
Mus musculus [22] = test: Behavioral time in mouse face to face assay at 0.4 umol/kg administered subcutaneously; format: functional; how it was run: as §1
Mus musculus [23] = test: Behavioral time in mouse face to face assay at 36 umol/kg administered subcutaneously; format: functional; how it was run: as §1
Felis catus [24] = test: Dose on arterial blood pressure (BP) in anesthetized cat; format: functional; how it was run: as §5
Rattus norvegicus [25] = test: Effect on the synthesis rate of dopamine (DOPA) accumulation at the dose of 3.5 uM/kg in the rat ventral limbic brain region; format: functional, Limbic system
How it was run: (§6)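 Male Sprague-Dawley rats dosed sc with drug or vehicle at time zero. NSD 1015 (100 mg/kg ip) given 15 min later to block aromatic decarboxylase. Brain DOPA and 5-HTP measured by electrochemical detection with peak integration. Expressed as percent change from NSD 1015 plus saline controls. Control and test groups N = 6 each, compared by unpaired t test.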

Felis catus [26] = organism: Felis catus; test: Maximum decrease observed; format: functional; design: unit not given here
Mus musculus [27] = test: Behavioral time in mouse face to face assay at 3.5 umol/kg administered subcutaneously; format: functional; how it was run: as §1
Felis catus [28] = organism: Felis catus; test: Dose at which the SND has been reduced to 50% of the pretreatment value; format: functional
How it was run: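 Adult cats (2.5-4.0 kg), ketamine 11 mg/kg im then chloralose 80 mg/kg iv, ventilated, gallamine-paralyzed, rectal temperature 37-38 °C. Sympathetic nerve discharge quantified by cumulative integration. Cumulative iv doses were given at 20-min intervals. Value is the dose reducing discharge to 50% of pretreatment.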

Rattus norvegicus [29] = test: Effect on the synthesis rate of 5 HTP accumulation at the dose of 3.5 umol/kg in the rat ventral limbic brain region; format: functional, Limbic system; how it was run: as §6
Mus musculus [30] = test: as §3; format: functional; how it was run: as §2; remark: listed apart in the source
Mus musculus [31] = test: Behavioral time in mouse face to face assay at 35 umol/kg administered perorally; format: functional; how it was run: as §1
Mus musculus [32] = test: Behavioral time in mouse face to face assay at 3.5 umol/kg administered perorally; format: functional; how it was run: as §1
Mus musculus [33] = test: Behavioral time in mouse face to face assay at 11 umol/kg administered perorally; format: functional; how it was run: as §1
Mus musculus [34] = test: Behavioral time in mouse isolation-induced aggression assay at 11 umol/kg administered intraperitoneally (*P<0.05); format: functional; how it was run: as §2
Mus musculus [35] = test: Behavioral time in mouse isolation-induced aggression assay at 0 umol/kg administered perorally; format: functional; how it was run: as §2
Mus musculus [36] = test: Behavioral time in mouse isolation-induced aggression assay at 35 umol/kg administered perorally (*P<0.05); format: functional; how it was run: as §2
Mus musculus [37] = test: Behavioral time in mouse isolation-induced aggression assay at 3.5 umol/kg administered perorally; format: functional; how it was run: as §2
Mus musculus [38] = test: Behavioral time in mouse isolation-induced aggression assay at 11 umol/kg administered perorally; format: functional; how it was run: as §2
Mus musculus [39] = test: Behavioral time in mouse isolation-induced aggression assay at 3.5 umol/kg administered intraperitoneally (*P<0.05); format: functional; how it was run: as §2
Rattus norvegicus [40] = test: Effect on the synthesis rate of dopamine (DOPA) accumulation at the dose of 9.7 umol/kg in the rat ventral limbic brain region; format: functional, Limbic system; how it was run: as §6
Rattus norvegicus [41] = test: Effect on the synthesis rate of 5 HTP accumulation at the dose of 9.7 uM/kg in the rat ventral limbic brain region; format: functional, Limbic system; how it was run: as §6
Felis catus [42] = test: Maximum decrease observed following 1 mg/kg dose; format: functional
Mus musculus [43] = test: Behavioral time in mouse face to face assay at 0 umol/kg administered intraperitoneally; format: functional; how it was run: as §1
Rattus norvegicus [44] = test: Effect on the synthesis rate of 5 HTP accumulation at 68 umol/kg in the rat ventral limbic brain region; format: functional, Limbic system; how it was run: as §6
Rattus norvegicus [45] = test: Effect on the synthesis rate of dopamine (DOPA) accumulation at 3.4 umol/kg in the rat ventral limbic brain region; format: functional, Limbic system; how it was run: as §6
Rattus norvegicus [46] = test: Effect on the synthesis rate of dopamine (DOPA) accumulation at the dose of 68 umol/kg in the rat ventral limbic brain region; format: functional, Limbic system; how it was run: as §6
Rattus norvegicus [47] = test: Effect on the synthesis rate of 5 HTP accumulation at 3.4 umol/kg in the rat ventral limbic brain region; format: functional, Limbic system; how it was run: as §6
Rattus norvegicus [48] = test: Effect on the synthesis rate of dopamine (DOPA) accumulation at the dose of 10 umol/kg in the rat ventral limbic brain region; format: functional, Limbic system; how it was run: as §6
Rattus norvegicus [49] = test: Effect on the synthesis rate of 5 HTP accumulation at the dose of 10 umol/kg in the rat ventral limbic brain region; format: functional, Limbic system; how it was run: as §6

## C=CCN[C@@H]1CCc2cccc(OC)c2[C@@H]1C(=O)OC
Mus musculus [1]
  Time: 0.8 s
Mus musculus [2]
  Time: 56 s
Mus musculus [3]
  Time: 1.1 s
Mus musculus [4]
  Time: 120 s
Mus musculus [5]
  Time: 1 s
Mus musculus [6]
  Time: 0.7 s

## CCCN(C)[C@@H]1CCc2cccc(OC)c2[C@@H]1CO
Mus musculus [7]
  Time: 6 s
Mus musculus [8]
  Time: 1.1 s
Mus musculus [9]
  Time: 2 s
Mus musculus [10]
  Time: 1.7 s
Mus musculus [11]
  TMP.decrease: 9.1 degrees F and 5 degrees F
Mus musculus [12]
  Time: 125 s
Mus musculus [13]
  Time: 2.1 s
Mus musculus [14]
  Time: 43 s
Mus musculus [15]
  ED50: 5.7 µmol/kg
Mus musculus [16]
  Time: 1.7 s
Mus musculus [17]
  Time: 269 s
Mus musculus [18]
  Time: 329 s
Mus musculus [19]
  ED50: 32 µmol/kg

## C=CC[C@H]1c2c(O)cccc2CC[C@H]1NCCC
Felis catus [20]
  Max decrease: 55
Mus musculus [21]
  Time: 2.8 s
Mus musculus [22]
  Time: 2.9 s
Mus musculus [23]
  Time: 3.8 s
Felis catus [24]
  BP: 77%
Rattus norvegicus [25]
  Change: 14%
Mus musculus [11]
  TMP.decrease: 9.5 degrees F and 6.9 degrees F
Felis catus [26]
  Max decrease: 10
Mus musculus [27]
  Time: 3.9 s
Mus musculus [15]
  ED50: 1.1 µmol/kg
Felis catus [28]
  ED50: 0.09 µmol/kg
Rattus norvegicus [29]
  Change: -53%
Mus musculus [19]
  ED50: 61 µmol/kg

## CCCN[C@@H]1CCc2cccc(O)c2[C@@H]1CCC
Mus musculus [30]
  Time: 8 s
Mus musculus [31]
  Time: 1.1 s
Mus musculus [32]
  Time: 1.1 s
Mus musculus [33]
  Time: 1.3 s
Mus musculus [34]
  Time: 125 s
Mus musculus [8]
  Time: 1.1 s
Mus musculus [35]
  Time: 11 s
Mus musculus [11]
  TMP.decrease: 10.4 degrees F and 7.5 degrees F
Mus musculus [15]
  ED50: 6.1 µmol/kg
Mus musculus [36]
  Time: 54 s
Mus musculus [37]
  Time: 28 s
Mus musculus [38]
  Time: 146 s
Mus musculus [39]
  Time: 97 s
Mus musculus [19]
  ED50: 46 µmol/kg

## CCCN[C@@H]1CCc2cccc(OC)c2[C@@H]1CC1CC1
Rattus norvegicus [40]
  Change: 5%
Mus musculus [11]
  TMP.decrease: 7.4 degrees F
Rattus norvegicus [41]
  Change: -25.8%
Mus musculus [15]
  ED50: 31 µmol/kg

## C=CC[C@@H]1c2c(cccc2OC)CC[C@H]1NCCC (relative stereo)
Felis catus [42]
  Max decrease: 66
Mus musculus [43]
  Time: 0.4 s
Rattus norvegicus [44]
  Change: -16%
Felis catus [24]
  BP: 71%
Rattus norvegicus [45]
  Change: -4.3%
Mus musculus [11]
  TMP.decrease: 10.2 degrees F and 5.8 degrees F
Felis catus [26]
  Max decrease: 16
Rattus norvegicus [46]
  Change: 8.1%
Mus musculus [15]
  ED50: 14 µmol/kg
Felis catus [28]
  ED50: 1.35 µmol/kg
Mus musculus [19]
  ED50: 59 µmol/kg
Rattus norvegicus [47]
  Change: -6.9%

## C=CC[C@@H]1c2cccc(OC)c2CC[C@H]1NCCC (relative stereo)
Rattus norvegicus [48]
  Change: -15%
Rattus norvegicus [49]
  Change: 2.7%
